CRFBP-R2 agonist = agonists of CRF-BP/CRF-R2 complex, primary screen, cell-based, HEK293, calcium dye fluorescence, uHTS. activation, % at 13.2 µM. CRF-binding protein / CRF receptor 2 complex (human). 0.46% of 350,000 active. calcium dye fluorescence (FLIPR); percent of saturating CRF peptide response;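 active means activation of at least 50%, plus an integration ratio under a set limit after plate pattern correction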;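 further: plate controls were neutral control wells without compound for no effect and CRF at EC100 for full effect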
CRFBP-R2 block = antagonists of CRF-BP/CRF-R2 complex, primary screen, cell-based, HEK293, calcium dye fluorescence, uHTS; inhibition, % at 11.8 µM; CRF-induced calcium fluorescence; 0.59% of 350,000 active; AID 588475, 2011;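 active means inhibition of the ligand-induced calcium signal above about 50% at the single tested concentration, limit read from the data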
TAAR1 ag = human TAAR1 agonists, primary screen, Fluo-8 calcium fluorescence, CHO RD-HGA16 cells; Trace amine-associated receptor 1 (Homo sapiens), Q96RJ0; vehicle wells 0%, saturating PEA agonist 100%; activation, % at 3 µM; 0.99% of 360,000 active; AID 624467, 2012;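 active means activation above the mean activation of all test compounds in the run plus 3 SD, cut at about 38% in these data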
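Signal – calcium-sensitive Fluo-8 signal, excitation 470-495, emission 515-575 nm · System – RD-HGA16 (CHO) cells co-expressing Gα16 and hTAAR1 · Incubation – 17-24 h seeding, 75 min 37 °C dye, 30 min RT · Compound dosing – 3 µM single concentration · Repeats – no replicates (n 1)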
TAAR1 antag = human TAAR1 antagonists, primary screen, Fluo-8 calcium fluorescence, CHO RD-HGA16 cells. Trace amine-associated receptor 1 (Homo sapiens), Q96RJ0. inhibition, % at 3 µM. antagonist. 1.5% of 360,000 active;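 active means inhibition above a per-plate cutoff, the mean inhibition of test compounds on that plate plus 3 SD, cut at about 49% in these data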;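 further: 0% = DMSO plus EC80 beta-PEA response and 100% = DMSO alone without agonist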
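test system = CHO RD-HGA16 cells bearing hTAAR1 | replication = singlicate | controls = DMSO-only wells and EC80 β-PEA-stimulated wells | reagent = EC80 β-phenethylamine stimulus | read-out basis = percent inhibition of PEA-evoked calcium signal, max/basal emission ratio | schedule = seeding 17-24 h prior, 75-min 37 °C, 30-min RT dye loading | signal = kinetic Fluo-8 calcium fluorescence measurement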
TMEM16A inh = TMEM16A chloride channel inhibitors, primary screen, cell-based, HTS; Anoctamin-1 (Mus musculus), Q8BHY3; HEK293 TMEM16A/YFP iodide influx fluorescence, ionomycin; normalized B-score (activity score, 25-100; higher = stronger inhibition) at 10 µM; 1.2% of 310,000 active; AID 588511, 2011;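 active means ratio plate-corrected score three or more library SD toward inhibition, starting fluorescence score within five deviations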;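 further: score derived from kinetic fluorescence span divided by baseline fluorescence per well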
ANO1 activ = TMEM16A chloride channel activators or potentiators, primary screen, cell-based, HTS; B-score at 10 µM; 0.3% of 340,000 active; Anoctamin-1 (Mus musculus), Q8BHY3; HEK293 TMEM16A/YFP-H148Q/I152L, iodide quench fluorescence; hits give low values;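 active means fluorescence-ratio B-score plate-corrected deviation score at least 3 library SD below zero, with starting fluorescence score within 5 deviations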;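 further: channel opened by trigger with iodide after compound preincubation; score built on the fluorescence ratio of max minus min over baseline; more negative score means more quench and so TMEM16A activation or potentiation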
The depositor's hits bear a star; i = inactive; . = no result shown. In the library only some 3.9% were active in any assay of this set; here they are far more common.

SMILES	CRFBP-R2 agonist	CRFBP-R2 block	TAAR1 ag	TAAR1 antag	TMEM16A inh	ANO1 activ
COc1ccc(CN2CCN(C(=O)c3ccc(-c4ccccc4)cc3)CC2)c(OC)c1OC	1.5	-2.1	11.8	-5.7	i	i
O=C(CC1SC(N2CCCCC2)=NC1=O)Nc1cccc(C(=O)N2CCCC(C(F)(F)F)C2)c1 (configuration not stated)	0.0	3.6	8.9	-11.6	.	i
Nc1c(C=C2C=CC(=O)C=C2)c(=O)nc2sc(CC(=O)N3CCOCC3)nn12	-0.4	8.5	2.6	-5.2	i	i
COc1cc(C=C2CCCC(=Cc3ccc(OCC4CO4)c(OC)c3)C2=O)ccc1OCC1CO1 (configuration not stated)	15.4	-2.4	10.6	60.9*	.	.
O=C(c1ccco1)N1N=C(c2cccs2)CC1c1cc([N+](=O)[O-])ccc1O (configuration not stated)	0.0	-0.4	7.1	-9.9	i	i
O=C(Nc1ccc(S(=O)(=O)Nc2cnc3ccccc3n2)cc1)c1ccccc1Br	-2.3	7.2	1.3	-15.9	i	i
COc1ccc(NC(=O)c2ccc(COc3ccccc3)o2)cc1	-3.4	3.0	2.6	3.9	i	i
N#CCC(=O)Nc1ccc(C(=O)OCC(=O)Nc2ccc3ccccc3c2)cc1	-0.5	1.6	2.0	9.5	.	i
O=C(CN1C(=O)NC2(CCOc3ccccc32)C1=O)NCC(F)(F)F (configuration not stated)	-1.3	10.6	-4.5	-2.6	i	i
Cc1ccc(-c2nc3ncccc3o2)cc1NC(=O)c1cc2ccccc2o1	0.5	-10.7	14.4	12.6	i	i
Cc1cc(C)nc(Nc2cccc(Cl)c2)n1	-1.2	4.0	11.7	-27.0	i	i
Cc1cccc(C(=O)N2c3ccccc3C(=O)OC2c2ccc3c(c2)OCO3)c1 (configuration not stated)	2.2	75.2*	7.4	-3.0	i	i
COC(=O)c1cc2c(ccn2-c2ccc(F)cc2)n1C(C)C	-0.5	-12.5	39.2*	-31.2	i	i
Cc1ccc(OCCSc2nc3ccccc3n2CC(=O)O)c(C(C)C)c1	0.1	7.4	-0.2	-1.8	i	i
CCCN1CNC(=S)N(c2cc(C)ccc2C)C1	-1.9	-5.7	1.6	-3.2	i	i
CCCn1c(C(=O)OC)cc2c1ccn2-c1ccc(F)cc1	-2.8	-69.8	28.9	-37.9	i	i
N#CC(C#N)=C1C=CC=CN1/C(=C\c1ccco1)C(=O)c1ccc(Cl)cc1	60.6*	-88.0	7.5	26.5	i	i
NS(=O)(=O)c1ccc(CCNC(=O)CCCCCn2c(=S)[nH]c3ccc(Br)cc3c2=O)cc1	3.3	-20.3	25.4	60.0*	i	i
COc1cccc(C2/C(=C(\O)c3ccc4c(c3)OCCO4)C(=O)C(=O)N2CCCN2CCOCC2)c1OC (configuration not stated)	0.9	5.3	.	.	i	i
Cc1[nH]c2ccccc2c1/C=N/Nc1ccc([N+](=O)[O-])cc1S(=O)(=O)Nc1ccc(Cl)cc1	108.8*	-140.5	8.9	-8.0	i	i
CCCC(c1nnnn1Cc1ccc(OC)cc1)N1CCN(C(=O)c2ccco2)CC1 (configuration not stated)	0.2	7.8	-3.1	6.1	i	i
CCOC(=O)c1cnn(-c2ccccc2)c1NC(=O)c1ccc(C)cc1	-0.5	2.4	13.5	1.6	25*	i
COc1ccccc1N1CCN(C(=O)/C=C/c2cccs2)CC1	-0.8	79.6*	0.1	-17.4	i	i
CC1(C)Cc2c(sc3[nH]c(=O)n(CC(=O)NCC4CCCO4)c(=O)c23)CO1 (configuration not stated)	1.2	83.6*	0.5	-19.3	i	i
Nc1ncnc(N2CCOCC2)n1	-1.6	0.3	0.4	-13.1	.	i
SMILES	CRFBP-R2 agonist	CRFBP-R2 block	TAAR1 ag	TAAR1 antag	TMEM16A inh	ANO1 activ
Cc1nc2cc(NS(=O)(=O)c3cccc(F)c3)ccc2s1	-5.4	-21.1	3.8	-16.2	i	i
CC1(C(=O)NS(=O)(=O)C2CC2)CCN(C(=O)c2ccccc2C(F)(F)F)C1 (configuration not stated)	.	.	5.8	-14.3	.	.
COc1cc(NS(=O)(=O)c2cc3[nH]c(=O)c(=O)[nH]c3cc2C)cc(OC)c1OC	1.2	-4.6	2.2	-3.8	i	i
O=Cc1c[nH]c2ccc(NC(=O)OCc3ccccc3)cc12	-4.1	-6.8	6.5	-18.4	.	i
O=C(COc1ccc(Br)cc1)Nc1ccccc1C(=O)NC1CC1	-1.0	6.8	0.9	4.0	i	i
Cc1cc(O)ccc1-c1cc(C(=O)NCc2ccc(F)cc2)[nH]n1	.	.	49.0*	32.3	.	.
CCOCCCNC(=O)C(c1ccc(OC)cc1)N(Cc1cccs1)C(=O)c1ccccn1 (configuration not stated)	-2.5	-1.5	17.6	50.3*	i	i
N=c1c(S(=O)(=O)c2ccccc2)cc2c(=O)n3ccccc3nc2n1Cc1ccco1	88.6*	6.6	0.6	18.2	i	i
COc1ccc(CNC(=O)C(C)N(Cc2ccccc2OC)C(=O)c2snc(C(N)=O)c2N)cc1 (configuration not stated)	-3.1	1.5	15.2	51.4*	i	i
Cc1cccc(NC(=O)c2ccccc2O)c1C	20.6	30.6	6.5	8.4	25*	i
COc1cccc(C(=O)/C=C/Nc2ccc(S(=O)(=O)Nc3onc(C)c3C)cc2)c1	-0.1	22.8	2.7	-10.9	i	i
COc1cccc(N=C2NC(=O)/C(=C/c3cc([N+](=O)[O-])ccc3O)S2)c1	38.2	-74.1	7.3	-6.4	i	i
CCOC1=C/C(=C/c2c(N)n3nc(CC(=O)N4CCCCC4)sc3nc2=O)C=CC1=O	56.9*	-68.1	7.2	-12.9	i	i
COc1ccccc1N1CCN(CC(=O)Nc2ccccc2C(=O)NC(C)c2ccccc2)CC1 (configuration not stated)	-0.7	-0.2	32.2	58.7*	.	i
COc1cc(CCc2ccccc2)c(C(=O)O)c(O)c1CC=C(C)C	0.6	61.3*	-2.8	25.8	.	i
COc1ccccc1NS(=O)(=O)c1cc(C(=O)NCCC(C)C)ccc1F	84.6*	-87.3	2.7	6.9	i	-9.48*
CCOC(=O)C1=C(Nc2ccc(Cl)cc2)OCC1=O	0.5	-14.4	7.8	-53.3	i	i

Screens: PubChem BioAssay, several laboratories
